Results: ChEMBL document CHEMBL1135742, “Modification of the structure of a metallopeptide: synthesis and biological evaluation of (111)In-labeled DOTA-conjugated rhenium-cyclized alpha-MSH analogues” (J Med Chem, 2002)

Experiments:
Assay type in all cases: functional, organism-based
Mus musculus [1] = organism: Mus musculus; experiment: Radioactivity uptake in the muscle was expressed as a percentage of the injected radioactive dose per gram of tissue (% ID/g) in B16/F1 Murine Melanoma-Bearing C57 Mice at 4 h
Method in brief: (§1)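 C57 BL/6 female mice (7–8 weeks) carried B16/F1 tumours from 1×10^6 cells given s.c. in the right flank; tumours were ~500 mg at 9–10 days. Each mouse received […] of HPLC-purified, neutralized 111In-DOTA peptide via the tail vein. Mice were killed at 0.5, 2, 4 or 24 h pi. Tissues were weighed and γ-counted, expressed as % ID/g; ratios were tumor/tissue % ID/g.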

Mus musculus [2] = organism: Mus musculus; experiment: Radioactivity uptake in the pancreas was expressed as a percentage of the injected radioactive dose per gram of tissue (% ID/g) in B16/F1 Murine Melanoma-Bearing C57 Mice at 0.5 h; method in brief: as §1
Mus musculus [3] = organism: Mus musculus; experiment: Radioactivity uptake in the pancreas was expressed as a percentage of the injected radioactive dose per gram of tissue (% ID/g) in B16/F1 Murine Melanoma-Bearing C57 Mice at 2 h; method in brief: as §1
Mus musculus [4] = organism: Mus musculus; experiment: Radioactivity uptake in the spleen was expressed as a percentage of the injected radioactive dose per gram of tissue (% ID/g) in B16/F1 Murine Melanoma-Bearing C57 Mice at 0.5 h; method in brief: as §1
Mus musculus [5] = organism: Mus musculus; experiment: Radioactivity uptake in the spleen was expressed as a percentage of the injected radioactive dose per gram of tissue (% ID/g) in B16/F1 Murine Melanoma-Bearing C57 Mice at 24 h; method in brief: as §1
Mus musculus [6] = organism: Mus musculus; experiment: Radioactivity uptake in the muscle was expressed as a percentage of the injected radioactive dose per gram of tissue (% ID/g) in B16/F1 Murine Melanoma-Bearing C57 Mice at 2 h; method in brief: as §1
Mus musculus [7] = organism: Mus musculus; experiment: Radioactivity uptake in the blood was expressed as a percentage of the injected radioactive dose per gram of tissue (% ID/g) in B16/F1 Murine Melanoma-Bearing C57 Mice at 24 h; method in brief: as §1
Mus musculus [8] = organism: Mus musculus; experiment: Radioactivity uptake in the heart was expressed as a percentage of the injected radioactive dose per gram of tissue (% ID/g) in B16/F1 Murine Melanoma-Bearing C57 Mice at 0.5 h; method in brief: as §1
Mus musculus [9] = organism: Mus musculus; experiment: Radioactivity uptake in the heart was expressed as a percentage of the injected radioactive dose per gram of tissue (% ID/g) in B16/F1 Murine Melanoma-Bearing C57 Mice at 2 h; method in brief: as §1
Mus musculus [10] = organism: Mus musculus; experiment: Radioactivity uptake in the heart was expressed as a percentage of the injected radioactive dose per gram of tissue (% ID/g) in B16/F1 Murine Melanoma-Bearing C57 Mice at 24 h; method in brief: as §1
Mus musculus [11] = organism: Mus musculus; experiment: Radioactivity uptake in the heart was expressed as a percentage of the injected radioactive dose per gram of tissue (% ID/g) in B16/F1 Murine Melanoma-Bearing C57 Mice at 4 h; method in brief: as §1
Mus musculus [12] = organism: Mus musculus; experiment: Radioactivity uptake in the kidneys was expressed as a percentage of the injected radioactive dose per gram of tissue (% ID/g) in B16/F1 Murine Melanoma-Bearing C57 Mice at 0.5 h; conditions: Kidney; method in brief: as §1
Mus musculus [13] = organism: Mus musculus; experiment: Radioactivity uptake in the kidneys was expressed as a percentage of the injected radioactive dose per gram of tissue (% ID/g) in B16/F1 Murine Melanoma-Bearing C57 Mice at 24 h; conditions: Kidney; method in brief: as §1
Mus musculus [14] = organism: Mus musculus; experiment: Radioactivity uptake in the liver was expressed as a percentage of the injected radioactive dose per gram of tissue (% ID/g) in B16/F1 Murine Melanoma-Bearing C57 Mice at 0.5 h; method in brief: as §1
Mus musculus [15] = organism: Mus musculus; experiment: Radioactivity uptake in the liver was expressed as a percentage of the injected radioactive dose per gram of tissue (% ID/g) in B16/F1 Murine Melanoma-Bearing C57 Mice at 2 h; method in brief: as §1
Mus musculus [16] = organism: Mus musculus; experiment: Radioactivity uptake in the liver was expressed as a percentage of the injected radioactive dose per gram of tissue (% ID/g) in B16/F1 Murine Melanoma-Bearing C57 Mice at 24 h; method in brief: as §1
Mus musculus [17] = organism: Mus musculus; experiment: Radioactivity uptake in the liver was expressed as a percentage of the injected radioactive dose per gram of tissue (% ID/g) in B16/F1 Murine Melanoma-Bearing C57 Mice at 4 h; method in brief: as §1
Mus musculus [18] = organism: Mus musculus; experiment: Radioactivity uptake in the lungs was expressed as a percentage of the injected radioactive dose per gram of tissue (% ID/g) in B16/F1 Murine Melanoma-Bearing C57 Mice at 2 h; conditions: Lung; method in brief: as §1
Mus musculus [19] = organism: Mus musculus; experiment: Radioactivity uptake in the lungs was expressed as a percentage of the injected radioactive dose per gram of tissue (% ID/g) in B16/F1 Murine Melanoma-Bearing C57 Mice at 24 h; conditions: Lung; method in brief: as §1
Mus musculus [20] = organism: Mus musculus; experiment: Radioactivity uptake in the lungs was expressed as a percentage of the injected radioactive dose per gram of tissue (% ID/g) in B16/F1 Murine Melanoma-Bearing C57 Mice at 4 h; conditions: Lung; method in brief: as §1
Mus musculus [21] = organism: Mus musculus; experiment: Uptake Ratio of Tumor/blood (each in % ID/g) in B16/F1 Murine Melanoma-Bearing C57 Mice at 0.5 h; method in brief: as §1
Mus musculus [22] = organism: Mus musculus; experiment: Uptake Ratio of Tumor/blood (each in % ID/g) in B16/F1 Murine Melanoma-Bearing C57 Mice at 24 h; method in brief: as §1
Mus musculus [23] = organism: Mus musculus; experiment: Uptake Ratio of Tumor/blood (each in % ID/g) in B16/F1 Murine Melanoma-Bearing C57 Mice at 4 h; method in brief: as §1
Mus musculus [24] = organism: Mus musculus; experiment: Uptake Ratio of Tumor/kidneys (each in % ID/g) in B16/F1 Murine Melanoma-Bearing C57 Mice at 2 h; conditions: Kidney; method in brief: as §1
Mus musculus [25] = organism: Mus musculus; experiment: Uptake Ratio of Tumor/liver (each in % ID/g) in B16/F1 Murine Melanoma-Bearing C57 Mice at 4 h; method in brief: as §1
Mus musculus [26] = organism: Mus musculus; experiment: Uptake Ratio of Tumor/lungs (each in % ID/g) in B16/F1 Murine Melanoma-Bearing C57 Mice at 2 h
Method in brief: (§2)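 Female C57 BL/6 mice, 7–8 weeks old, carried subcutaneous right-flank B16/F1 tumors from 1×10^6 cells and were used 9–10 days later at ~500 mg tumor weight. Each received […] of HPLC-purified, pH-neutralized ¹¹¹In-DOTA peptide by tail vein. Tumor and organs were excised at the stated time, weighed and γ-counted. Each tissue was taken as % ID/g, and tumor/normal-tissue ratios were formed from these values.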

Mus musculus [27] = organism: Mus musculus; experiment: Uptake Ratio of Tumor/lungs (each in % ID/g) in B16/F1 Murine Melanoma-Bearing C57 Mice at 24 h; method in brief: as §2
Mus musculus [28] = organism: Mus musculus; experiment: Uptake Ratio of Tumor/muscle (each in % ID/g) in B16/F1 Murine Melanoma-Bearing C57 Mice at 0.5 h; conditions: Muscle tissue; method in brief: as §2
Mus musculus [29] = organism: Mus musculus; experiment: Uptake Ratio of Tumor/muscle (each in % ID/g) in B16/F1 Murine Melanoma-Bearing C57 Mice at 2 h; conditions: Muscle tissue; method in brief: as §2
Mus musculus [30] = organism: Mus musculus; experiment: Uptake Ratio of Tumor/muscle (each in % ID/g) in B16/F1 Murine Melanoma-Bearing C57 Mice at 4 h; conditions: Muscle tissue; method in brief: as §2
Mus musculus [31] = organism: Mus musculus; experiment: Uptake Ratio of Tumor/kidneys (each in % ID/g) in B16/F1 Murine Melanoma-Bearing C57 Mice at 24 h; conditions: Kidney; method in brief: as §1
Mus musculus [32] = organism: Mus musculus; experiment: Uptake Ratio of Tumor/kidneys (each in % ID/g) in B16/F1 Murine Melanoma-Bearing C57 Mice at 4 h; conditions: Kidney; method in brief: as §1
Mus musculus [33] = organism: Mus musculus; experiment: Uptake Ratio of Tumor/liver (each in % ID/g) in B16/F1 Murine Melanoma-Bearing C57 Mice at 0.5 h; method in brief: as §1

Substance	ID/g (Mus musculus [1]) [%]	ID/g (Mus musculus [2]) [%]	ID/g (Mus musculus [3]) [%]	ID/g (Mus musculus [4]) [%]	ID/g (Mus musculus [5]) [%]	ID/g (Mus musculus [6]) [%]	ID/g (Mus musculus [7]) [%]	ID/g (Mus musculus [8]) [%]	ID/g (Mus musculus [9]) [%]	ID/g (Mus musculus [10]) [%]	ID/g (Mus musculus [11]) [%]	ID/g (Mus musculus [12]) [%]	ID/g (Mus musculus [13]) [%]	ID/g (Mus musculus [14]) [%]	ID/g (Mus musculus [15]) [%]	ID/g (Mus musculus [16]) [%]	ID/g (Mus musculus [17]) [%]	ID/g (Mus musculus [18]) [%]	ID/g (Mus musculus [19]) [%]	ID/g (Mus musculus [20]) [%]	other results
DOTA-ReCCEHdFRWCKPVD-OH	0.047	0.27	0.029	0.29	0.043	0.13	0.018	0.44	0.07	0.017	0.054	11.5	6.28	0.43	0.16	0.19	0.16	0.16	0.035	0.097	Uptake ratio (Mus musculus [21]): 6.8; Uptake ratio (Mus musculus [22]): 65.5; Uptake ratio (Mus musculus [23]): 199; Uptake ratio (Mus musculus [24]): 1.1; Uptake ratio (Mus musculus [25]): 46.8; Uptake ratio (Mus musculus [26]): 56.6; Uptake ratio (Mus musculus [27]): 105; Uptake ratio (Mus musculus [28]): 38.2; Uptake ratio (Mus musculus [29]): 102; Uptake ratio (Mus musculus [30]): 156; Uptake ratio (Mus musculus [31]): 0.4; Uptake ratio (Mus musculus [32]): 0.91; Uptake ratio (Mus musculus [33]): 20.7
DOTA-ReCCEHdFRWCKPV-NH2	0.093	0.62	0.048	0.59	0.14	0.047	0.01	0.72	0.066	0.13	0.12	13	5.64	0.59	0.23	0.16	0.2	0.18	0.06	0.11	Uptake ratio (Mus musculus [21]): 6.9; Uptake ratio (Mus musculus [22]): 601; Uptake ratio (Mus musculus [23]): 490; Uptake ratio (Mus musculus [24]): 1.3; Uptake ratio (Mus musculus [25]): 49.4; Uptake ratio (Mus musculus [26]): 69.4; Uptake ratio (Mus musculus [27]): 169; Uptake ratio (Mus musculus [28]): 27.8; Uptake ratio (Mus musculus [29]): 319; Uptake ratio (Mus musculus [30]): 159; Uptake ratio (Mus musculus [31]): 0.88; Uptake ratio (Mus musculus [32]): 1.1; Uptake ratio (Mus musculus [33]): 18.4
Ac-Lys(DOTA)-ReCCEHdFRWCKPV-NH2	0.017	0.48	0.074	0.51	0.21	0.02	0.072	0.86	0.08	0.13	0.029	23.4	13.4	0.66	0.24	0.28	0.29	0.18	0.14	0.18	Uptake ratio (Mus musculus [21]): 3.8; Uptake ratio (Mus musculus [22]): 67.2; Uptake ratio (Mus musculus [23]): 88.7; Uptake ratio (Mus musculus [24]): 0.46; Uptake ratio (Mus musculus [25]): 20.8; Uptake ratio (Mus musculus [26]): 48.6; Uptake ratio (Mus musculus [27]): 22.9; Uptake ratio (Mus musculus [28]): 17.6; Uptake ratio (Mus musculus [29]): 468; Uptake ratio (Mus musculus [30]): 3400; Uptake ratio (Mus musculus [31]): 0.27; Uptake ratio (Mus musculus [32]): 0.28; Uptake ratio (Mus musculus [33]): 10.7
DOTA-ReCCEHdFRWCRPV-NH2	0.086	0.41	0.08	0.78	0.32	0.03	0.06	0.76	0.07	0.36	0.054	9.31	5.64	0.66	0.38	0.32	0.3	0.3	0.24	0.13	Uptake ratio (Mus musculus [21]): 9.7; Uptake ratio (Mus musculus [22]): 95; Uptake ratio (Mus musculus [23]): 254; Uptake ratio (Mus musculus [24]): 2; Uptake ratio (Mus musculus [25]): 60.2; Uptake ratio (Mus musculus [26]): 65.4; Uptake ratio (Mus musculus [27]): 43.7; Uptake ratio (Mus musculus [28]): 47.4; Uptake ratio (Mus musculus [29]): 2100; Uptake ratio (Mus musculus [30]): 193; Uptake ratio (Mus musculus [31]): 1.5; Uptake ratio (Mus musculus [32]): 2.5; Uptake ratio (Mus musculus [33]): 25.2
DOTA-ReCCEHdFRWCKPV-OH	0.035	0.39	0.03	0.4	0.22	0.054	0.1	0.68	0.058	0.15	0.12	11.5	7.35	0.45	0.15	0.17	0.14	0.18	0.11	0.1	Uptake ratio (Mus musculus [21]): 6.9; Uptake ratio (Mus musculus [22]): 22.4; Uptake ratio (Mus musculus [23]): 200; Uptake ratio (Mus musculus [24]): 1.1; Uptake ratio (Mus musculus [25]): 69.1; Uptake ratio (Mus musculus [26]): 52.8; Uptake ratio (Mus musculus [27]): 85.1; Uptake ratio (Mus musculus [28]): 27.9; Uptake ratio (Mus musculus [29]): 174; Uptake ratio (Mus musculus [30]): 277; Uptake ratio (Mus musculus [31]): 0.43; Uptake ratio (Mus musculus [32]): 1.1; Uptake ratio (Mus musculus [33]): 23.1
